According to ChEMBL document CHEMBL1135407, “Structure-based design of a parallel synthetic array directed toward the discovery of irreversible inhibitors of human rhinovirus 3C protease” (J Med Chem, 2002):

Key:
HeLa = test: 50% cytotoxic concentration required to inhibit HRV-14 infected H1HeLa cells; assay type: functional; conditions: Homo sapiens
[1] = molecular target: T1, Human rhinovirus A protease (Human rhinovirus sp., UniProt Q4U254); test: Inhibition of Human Rhinovirus 14 (HRV14) Protease 3C
T1 sequence (Q4U254 whole entry): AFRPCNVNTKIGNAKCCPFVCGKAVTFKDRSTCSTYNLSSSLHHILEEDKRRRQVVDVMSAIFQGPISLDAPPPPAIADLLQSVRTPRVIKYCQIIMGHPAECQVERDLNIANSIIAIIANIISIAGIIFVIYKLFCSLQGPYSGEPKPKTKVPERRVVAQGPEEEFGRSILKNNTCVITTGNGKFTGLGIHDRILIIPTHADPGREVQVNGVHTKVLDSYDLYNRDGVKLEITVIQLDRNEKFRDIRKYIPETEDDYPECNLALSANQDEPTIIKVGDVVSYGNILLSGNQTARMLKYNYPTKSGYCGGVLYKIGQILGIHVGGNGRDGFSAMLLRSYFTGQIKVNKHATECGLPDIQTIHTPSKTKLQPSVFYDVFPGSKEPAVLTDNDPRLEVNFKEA

[2] = molecular target: T2, Human rhinovirus A protease (Human rhinovirus sp.) (UniProt Q4U254); test: Rate of inactivation of Human Rhinovirus 14 (HRV14) Protease 3C
T2 sequence (whole entry): T1 sequence (Q4U254 whole entry)
Summary of the method: (§1)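 Irreversible (Michael acceptor) inactivation of HRV-14 3C protease, reported as a second-order rate of inactivation in M^-1 sec^-1.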

[3] = molecular target: T2, Human rhinovirus A protease (Human rhinovirus sp.); test: Evaluated for the rate of inactivation of Human Rhinovirus 14 (HRV14) Protease 3C; summary of the method: as §1
[4] = molecular target: T2, Human rhinovirus A protease (Human rhinovirus sp.); test: Ability to inactivate Human Rhinovirus 16 Protease 3C
[5] = molecular target: T1, Human rhinovirus A protease; test: 50% effective concentration required to inhibit Human Rhinovirus 2 Protease 3C
[6] = molecular target: T1, Human rhinovirus A protease; test: 50% effective concentration required to inhibit Human Rhinovirus 1A Protease 3C
[7] = molecular target: T1, Human rhinovirus A protease; test: 50% effective concentration required to inhibit Human Rhinovirus 10 Protease 3C
[8] = molecular target: T2, Human rhinovirus A protease (Human rhinovirus sp.); test: Ability to inactivate Human Rhinovirus 2 Protease 3C
[9] = molecular target: T2, Human rhinovirus A protease (Human rhinovirus sp.); test: Ability to inactivate Human Rhinovirus 89 Protease 3C
[10] = molecular target: T1, Human rhinovirus A protease; test: 50% effective concentration required to inhibit Human Rhinovirus 89 Protease 3C
[11] = molecular target: T1, Human rhinovirus A protease; test: 50% effective concentration required to inhibit Human Rhinovirus 16 Protease 3C

SMILES | CC50 (HeLa) [nM] | EC50 [1] [nM] | K obs / 1 [2] [M⁻¹ s⁻¹] | also measured
CCOC(=O)/C=C/[C@H](C[C@@H]1CCNC1=O)NC(=O)c1ccc2ccc(Br)cc2c1 | > 50000 | 180 | 31400 | 
CCOC(=O)/C=C/[C@H](C[C@@H]1CCNC1=O)NC(=O)/C=C/c1cccc(Br)c1 | > 10000 | 1400 |  | K obs / 1 [3]: 2560 M⁻¹ s⁻¹
CCOC(=O)/C=C/[C@H](C[C@@H]1CCNC1=O)NC(=O)/C=C/c1ccc(C)c(Br)c1 | > 10000 | 1290 | 4080 | 
CCOC(=O)/C=C/[C@H](C[C@@H]1CCNC1=O)NC(=O)/C=C/c1cc2c(cc1Br)OCO2 | > 100000 | 490 | 14400 | 
CCOC(=O)/C=C/[C@H](C[C@@H]1CCNC1=O)NC(=O)c1cc(-c2ccccc2)oc1C | > 100000 | 1940 | 4740 | 
CCOC(=O)/C=C/[C@H](C[C@@H]1CCNC1=O)NC(=O)C1=Cc2ccccc2OC1 | > 100000 | 1190 | 886 | 
CCOC(=O)/C=C/[C@H](C[C@@H]1CCNC1=O)NC(=O)C1=Cc2cc(Cl)ccc2OC1 | > 100000 | 160 | 19700 | K obs / 1 [4]: 2200 M⁻¹ s⁻¹; EC50 [5]: 650 nM; EC50 [6]: 5100 nM; EC50 [7]: 460 nM; K obs / 1 [8]: 385 M⁻¹ s⁻¹
CCOC(=O)/C=C/[C@H](C[C@@H]1CCNC1=O)NC(=O)/C=C/c1ccc(F)c(Br)c1 | > 100000 | 630 | 2860 | 
CCOC(=O)/C=C/[C@H](C[C@@H]1CCNC1=O)NC(=O)C1=Cc2cc(Br)ccc2OC1 | > 100000 | 180 | 25000 | EC50 [7]: 550 nM; K obs / 1 [8]: 372 M⁻¹ s⁻¹
CCOC(=O)/C=C/[C@H](C[C@@H]1CCNC1=O)NC(=O)c1ccc2cc(C)ccc2c1 | > 100000 | 880 | 5000 | 
CCOC(=O)/C=C/[C@H](CCC(N)=O)NC(=O)C(Cc1ccccc1)NC(=O)[C@H](CC(C)C)NC(=O)OCc1ccccc1 (stereo partly specified) | > 100000 | 540 | 25000 | K obs / 1 [4]: 6530 M⁻¹ s⁻¹; EC50 [5]: 1600 nM; K obs / 1 [9]: 3440 M⁻¹ s⁻¹; EC50 [10]: 6300 nM; EC50 [7]: 600 nM; EC50 [11]: 2300 nM; K obs / 1 [8]: 2000 M⁻¹ s⁻¹
CCOC(=O)/C=C/[C@H](C[C@@H]1CCNC1=O)NC(=O)/C=C/c1ccc2c(c1)OCO2 | > 10000 | 1810 | 1960 | 
CCOC(=O)/C=C/[C@H](C[C@@H]1CCNC1=O)NC(=O)/C=C/c1cc(Br)ccc1Br |  |  | 6850 | 
CCOC(=O)/C=C/[C@H](C[C@@H]1CCNC1=O)NC(=O)c1ccc2ccccc2c1 | > 100000 | 150 | 1090 | EC50 [5]: 1400 nM; K obs / 1 [8]: 110 M⁻¹ s⁻¹
